The values that follow come from ChEMBL document CHEMBL5154667, “Discovery of 9,10-dihydrophenanthrene derivatives as SARS-CoV-2 3CLpro inhibitors for treating COVID-19” (Eur J Med Chem, 2022).

Data set [1] deals with T1, Replicase polyprotein 1ab (Severe acute respiratory syndrome coronavirus 2, UniProt P0DTD1). Description: Inhibition of SARS-CoV-2 3CL protease using Dabcyl-KNSTLQSGLRKE-Edan as substrate incubated for 30 mins and measured by FRET assay. The method in brief:
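Recombinant SARS-CoV-2 3CLpro, expressed and purified in-house, at 4 μg/mL final. Preincubated with compound (in DMSO) for 30 min at 37 °C in 0.1 M PBS pH 7.4 with 1 mM EDTA. Mean ± SD of at least three independent experiments.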

Data set [2] concerns the target Replicase polyprotein 1ab (Severe acute respiratory syndrome-related coronavirus, UniProt P0C6X7). Description: Inhibition of SARS-CoV 3CL protease using Dabcyl-KNSTLQSGLRKE-Edan as substrate incubated for 30 mins and measured by FRET assay. The method in brief: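 SARS-CoV 3CLpro, expressed and purified in-house like the SARS-CoV-2 enzyme, at 30 μg/mL final. Preincubated with compound for 30 min at 37 °C in 0.1 M PBS pH 7.4 with 1 mM EDTA. Mean ± SD of at least three independent runs.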

Data set [3] in a line: Stability in human plasma measured by LC-UV analysis. The format is ADME, cell-free. The method in brief:
(§1)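 Incubated at 37 °C in 100 mM PBS pH 7.4, as printed for the human plasma stability test. Sampled at 0, 15, 30 min and 1–12 h; proteins precipitated with cold acetonitrile. Centrifuged at 20,000×g, 4 °C, 30 min; supernatant analysed by LC-UV.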

The target in data set [4] is T1, Replicase polyprotein 1ab. Description: Mixed type inhibition of SARS-CoV-2 3CL protease using Dabcyl-KNSTLQSGLRKE-Edan as substrate incubated for 30 mins and measured by Lineweaver-Burk plot analysis.
Data set [5] can be described thus: Stability of the compound in simulated gastric fluid. The format is ADME. The settings on record: simulated gi fluid. The method in brief: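 Simulated gastric fluid: pepsin 400 mg and 656 μL 1 M HCl in 40 mL water. Analyte 20 μM in SGF at 37 °C, sampled 0–90 min. Quenched with equal volume cold acetonitrile, centrifuged (20,000×g, 4 °C, 30 min), analysed by LC-UV.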

Data set [6] can be described thus: Metabolic stability in human liver microsomes assessed as UGT-mediated metabolism at 20 uM and measured as half-life by LC-UV analysis. It counts as ADME, Microsome. The method in brief:
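Phase II: compound 20 μM with HLMs 0.2 mg/mL in 50 mM Tris-HCl pH 7.4 with 5 mM MgCl₂. After 3 min at 37 °C, started with 2 mM UDPGA. Quenched with cold acetonitrile at 0–90 min, centrifuged, supernatant analysed by LC-UV for half-life. 7-Hydroxycoumarin was the reference substrate.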

The nature of data set [7]: Metabolic stability in human liver microsomes assessed as CYP-mediated metabolism at 20 uM and measured as half-life by LC-UV analysis. The format is ADME, Microsome. In general terms: Liver microsomes are a subcellular fraction often used to study metabolism.
The nature of data set [8]: Stability in human plasma assessed as half-life measured by LC-UV analysis. The format is ADME, cell-free. The method, boiled down: as §1

One may read the IC50 as the midpoint of a concentration-inhibition curve. A high value points to a need for much substance. On to `CC(=O)OCC1Cc2c(-c3ccccn3)cccc2-c2c(O)ccc(-c3ccc(Br)cc3)c21` (stereo not given), for which, in data set [1], half-maximal inhibition (IC50) required 6.44 µM.
Compound `N#Cc1ccc(-c2cccc3c2CC(CO)c2c(-c4ccc(Br)cc4)ccc(O)c2-3)nc1` (stereo not given) came in with a half-maximal inhibitory concentration (IC50) in data set [1] of 10.7 µM.
On to `CC(=O)OCC1Cc2c(-c3ccc(C(C)=O)cn3)cccc2-c2c(O)ccc(-c3ccc(Br)cc3)c21` (stereo not given), for which the midpoint of inhibition in data set [1], the IC50, lay at 5.83 µM.
In the case of `CC(=O)OCC1Cc2c(-c3ccc(NCc4ccccc4)cn3)cccc2-c2c(O)ccc(-c3ccc(Br)cc3)c21` (stereo not given), the IC50 was found to be 5.79 µM in data set [2] and 3.31 µM in data set [1].
Compound `CC(=O)OCC1Cc2c(-c3ccccn3)cccc2-c2c(O)ccc(C(C)C)c21` (stereo not given) had an IC50 in data set [1] of 29.5 µM.
The same measure, in the same setting: the result for `CC(=O)OCC1Cc2c(-c3ccc(-c4ccccc4)cn3)cccc2-c2c(O)ccc(-c3ccc(Br)cc3)c21` (stereo not given) reads 8.28 µM; that for `OCC1Cc2c(-c3ccc(F)cn3)cccc2-c2c(O)ccc(-c3ccc(Br)cc3)c21` (stereo not given), 5.39 µM.
On the same count and under the same terms, the result for `CC(=O)OCC1Cc2c(-c3cc(N4CCCC4)ccn3)cccc2-c2c(O)ccc(-c3ccc(Br)cc3)c21` (stereo not given) reads 11.2 µM; that for `CC(=O)OCC1Cc2c(-c3ccccn3)cccc2-c2c(O)ccc(Cc3ccccc3)c21` (stereo not given), 11.4 µM; that for `CCc1ccc(O)c2c1C(COC(C)=O)Cc1c(-c3ccccn3)cccc1-2` (stereo not given), 33.1 µM.
Consider `CC(=O)OCC1Cc2c(-c3cc(-c4ccccc4)ccn3)cccc2-c2c(O)ccc(C)c21` (stereo not given), for which, in data set [1], the IC50 was 5.65 µM.
On the same count and under the same terms, next, `CC(=O)OCC1Cc2c(-c3ccncn3)cccc2-c2c(O)ccc(C)c21` (stereo not given): over 100 µM; `CC(=O)OCC1Cc2c(-c3cc4ccccc4cn3)cccc2-c2c(O)ccc(C)c21` (stereo not given): 12 µM.
The same measure, in the same setting: the result for `CC(=O)OCC1Cc2c(cccc2-n2cccn2)-c2c(O)ccc(C)c21` (stereo not given) reads over 100 µM; that for `CC(=O)OCC1Cc2c(-c3cc(C)ccn3)cccc2-c2c(O)ccc(C)c21` (stereo not given), 68.2 µM.
Consider `CC(=O)OCC1Cc2c(-c3cc(-c4ccccc4)ccn3)cccc2-c2c(O)ccc(-c3ccc(Br)cc3)c21` (stereo not given), for which the IC50 in data set [2] was determined as 17.7 µM; in data set [1], 2.46 µM.
`CC(=O)OCC1Cc2c(-c3ccccn3)ccc(Cl)c2-c2c(O)ccc(C)c21` (stereo not given) yielded an IC50 in data set [1] of 85.6 µM.
`CC(=O)OCC1Cc2c(-c3ccccn3)ccc(F)c2-c2c(O)ccc(C)c21` (stereo not given): the IC50 in data set [1] was over 100 µM.
On the same count and under the same terms, next, `COc1ccc(-c2ccccn2)c2c1-c1c(O)ccc(C)c1C(COC(C)=O)C2` (stereo not given): over 100 µM.
For `CC(=O)OCC1Cc2c(-c3ccc(C)cn3)cccc2-c2c(O)ccc(-c3ccc(Br)cc3)c21` (stereo not given), the IC50 in data set [1] amounted to 5.25 µM.
Same read-out and setting: next, `CC(=O)OCC1Cc2c(-c3ccccn3)ccc(C)c2-c2c(O)ccc(C)c21` (stereo not given): over 100 µM.
The term Ki denotes a measure of affinity in units of concentration, obtained from inhibition or displacement. Consider `OCC1Cc2c(-c3cc(-c4ccccc4)ccn3)cccc2-c2c(O)ccc(-c3ccc(Br)cc3)c21` (stereo not given), for which the values for the concentration for half-maximal inhibition (IC50) in data set [2] and in data set [1] were 5.35 µM and 1.55 µM, respectively. The Stability entry in data set [3] and in data set [5] was “Stable” throughout. In data set [4], this compound returned a Ki of 6.09 µM. The t1/2 in data set [6] and in data set [7] was over 1.5 h each time.
Turning to `CC(=O)OCC1Cc2c(-c3ccc(C#N)cn3)cccc2-c2c(O)ccc(-c3ccc(Br)cc3)c21` (stereo not given), the IC50 in data set [2] was determined as 7.12 µM; in data set [1] it was 2.78 µM.
Take `O=c1ccc2ccc(O)cc2o1` [UMBELLIFERONE]: the t1/2 in data set [6] was determined as 0.2588 h.
`CC(=O)OCC1Cc2c(-c3ccccn3)cc(C)cc2-c2c(O)ccc(C)c21` (stereo not given): in data set [1], the IC50 was 57.7 µM.
Turning to `C[C@]12CC[C@H]3[C@@H](CCC4=CC(=O)CC[C@@]43C)[C@@H]1CC[C@@H]2O` [TESTOSTERONE], the t1/2 in data set [7] was 0.4603 h.
Turning to `CC(=O)OCC1Cc2c(-c3cc(N4CCOCC4)ccn3)cccc2-c2c(O)ccc(-c3ccc(Br)cc3)c21` (stereo not given), in data set [1], the IC50 was 7.39 µM.
`CC(=O)OCC1Cc2c(-c3cc(Cl)ccn3)cccc2-c2c(O)ccc(-c3ccc(Br)cc3)c21` (stereo not given): the IC50 turned out to be 5.44 µM in data set [2] and 4.79 µM in data set [1].
On to `CC(=O)OCC1Cc2c(-c3ccc(Br)cn3)cccc2-c2c(O)ccc(-c3ccc(Br)cc3)c21` (stereo not given), for which the half-inhibitory concentration (IC50) in data set [1] was found to be 6.73 µM.
Same read-out and setting: the result for `CC(=O)OCC1Cc2c(-c3cc(-c4ccccc4)ccn3)cccc2-c2c(O)ccc(C3CCCCC3)c21` (stereo not given) reads 8.54 µM; that for `CC(=O)OCC1Cc2c(ccc(C)c2-c2ccccn2)-c2c(O)ccc(C)c21` (stereo not given), 53.8 µM.
Take `CC(=O)OCC1Cc2c(-c3cc(C=O)ccn3)cccc2-c2c(O)ccc(-c3ccc(Br)cc3)c21` (stereo not given): the results for the IC50 in data set [2] and in data set [1] were 3.2 µM and 3.32 µM, respectively.
For the compound `CC(=O)OCC1Cc2c(-c3ccc(Cl)cn3)cccc2-c2c(O)ccc(-c3ccc(Br)cc3)c21` (stereo not given), the IC50 in data set [2] was found to be 4.06 µM; in data set [1], 2.72 µM.
`CC(=O)OCC1Cc2c(-c3ccc4ccccc4n3)cccc2-c2c(O)ccc(C)c21` (stereo not given): half-maximal inhibition in data set [1] (IC50) was put at 13.8 µM.
Take `CC(=O)OCC1Cc2c(cccc2-c2ncnc3c2ncn3CC2CC2)-c2c(O)ccc(C)c21` (stereo not given): the IC50 in data set [1] was over 100 µM.
On the same count and under the same terms, next, `CC(=O)OCC1Cc2c(-c3cc(C#N)ccn3)cccc2-c2c(O)ccc(-c3ccc(Br)cc3)c21` (stereo not given): 10.3 µM; `CC(=O)OCC1Cc2c(-c3ccccn3)cccc2-c2c(O)ccc(-c3ccc(C#N)cc3)c21` (stereo not given): 19.3 µM.
Still for that read-out and setting: the result for `CC(=O)OCC1Cc2c(-c3ccc(F)cn3)cccc2-c2c(O)ccc(C)c21` (stereo not given) reads 66.8 µM.
In the case of `OCC1Cc2c(-c3ccc(Cl)cn3)cccc2-c2c(O)ccc(-c3ccc(Br)cc3)c21` (stereo not given), the figures for the IC50 in data set [2] and in data set [1] were 10.5 µM and 4.71 µM, respectively.
In data set [1], `C=CCn1cnc2c(-c3cccc4c3CC(COC(C)=O)c3c(C)ccc(O)c3-4)ncnc21` (stereo not given) gave an IC50 of over 100 µM.
For the compound `CC(=O)OCC1Cc2c(cccc2-c2nccc3ccccc23)-c2c(O)ccc(C)c21` (stereo not given), half-maximal inhibition in data set [1] (IC50) required 14.2 µM.
Take `CC(=O)OCC1Cc2c(-c3ccccn3)cccc2-c2c(O)ccc(C3CCCCC3)c21` (stereo not given): in data set [1], 9.06 µM corresponded to half-maximal inhibition (IC50).
Still for that read-out and setting: next, `CC(=O)OCC1Cc2c(-c3cc(C)ccn3)cccc2-c2c(O)ccc(-c3ccc(Br)cc3)c21` (stereo not given): 9.82 µM; `CC(=O)OCC1Cc2c(-c3ccccn3)cccc2-c2c(O)ccc(C)c21` (stereo not given): 61.2 µM.
On the same count and under the same terms, the result for `CC(=O)OCC1Cc2c(-c3ccccn3)ccc(Br)c2-c2c(O)ccc(C)c21` (stereo not given) reads over 100 µM.
With `CC(=O)OCC1Cc2c(-c3ccc(C=O)cn3)cccc2-c2c(O)ccc(-c3ccc(Br)cc3)c21` (stereo not given), the IC50 in data set [1] is 8.89 µM.
Consider `CC(=O)OCC1Cc2c(-c3ccc(Br)cn3)cccc2-c2c(O)ccc(C)c21` (stereo not given), for which it took 18.5 µM to reach half-maximal inhibition in data set [1] (IC50).
`CC(=O)OCC1Cc2c(-c3ccc(Cl)cn3)cccc2-c2c(O)ccc(C)c21` (stereo not given) returned an IC50 in data set [1] of 35.8 µM.
As for `CC(=O)OCC1Cc2c(-c3ccc(F)cn3)cccc2-c2c(O)ccc(-c3ccc(Br)cc3)c21` (stereo not given), the IC50 in data set [2] came out at 7.81 µM; in data set [1], 4.29 µM.
Regarding `CC(=O)OCC1Cc2c(-c3ncccc3C)cccc2-c2c(O)ccc(C)c21` (stereo not given), in data set [1], 58.9 µM corresponded to half-maximal inhibition (IC50).
The same measure, in the same setting: the result for `CC(=O)OCC1Cc2c(-c3ncccn3)cccc2-c2c(O)ccc(C)c21` (stereo not given) reads over 100 µM.
`O=Cc1ccnc(-c2cccc3c2CC(CO)c2c(-c4ccc(Br)cc4)ccc(O)c2-3)c1` (stereo not given): the IC50 in data set [2] amounted to 5.32 µM; in data set [1], 1.81 µM. The t1/2 in data set [8] came out at 8.97 h; in data set [6], 81.88 h; in data set [7], 32.09 h. In data set [4], this compound returned a Ki of 7.64 µM. Moreover, the Stability result in data set [5] is “Stable”.
Consider `CC(=O)OCC1Cc2c(-c3ccc(N(C)C)cn3)cccc2-c2c(O)ccc(-c3ccc(Br)cc3)c21` (stereo not given), for which the half-inhibitory concentration (IC50) in data set [2] was 5.92 µM; in data set [1], 3.66 µM.
`CC(=O)OCC1Cc2c(-c3ccc(S(C)(=O)=O)cn3)cccc2-c2c(O)ccc(-c3ccc(Br)cc3)c21` (stereo not given) displayed an IC50 in data set [1] of 6.65 µM.
